For data set [1], the target named is Human dihydroorotate dehydrogenase (DHODH) (Homo sapiens, UniProt Q02127). Put plainly: In vitro DHODH enzyme inhibition assay. It counts as biochemical. The settings on record: read-out: Inhibition (%) at 10 μmol/L.
In another data set the test system is ICR mice. Briefly: Acute toxicity study in mice. The data set is classed as in vivo.
Data set [2] concerns collagen-induced arthritis (CIA) in Wistar rats. Put plainly: Collagen-induced arthritis. The settings on record: for arthritis score (stabilized, lastly): scale 0-4, model group around 2.3. It counts as in vivo. The gist of the method: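 Adult male Wistar rats (130–150 g) were immunized with emulsified bovine type II collagen on Days 1 and 7. Dosing was oral, once daily for 28 days, with 0.5% CMC-Na vehicle. Arthritis was scored 0–4 daily, blinded. Body weight was taken every 3 days, plus hind-paw volume and terminal joint histopathology. Data are mean ± SEM.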

Data set [3] is described as follows: In vivo single dose PK study in rats. The settings on record: male, Sprague-Dawley, rat, plasma. Put shortly: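 Male Sprague–Dawley rats (n = 3 per route) received the test compound at 1 mg/kg i.v. or 10 mg/kg p.o. Heparinized blood was sampled at 5, 15 and 30 min and at 1, 2, 4, 8 and 24 h. Levels were quantified by LC/MS/MS, with noncompartmental PK analysis. For i.v., Cmax was taken as C0.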

SMILES strings stand for the structures.

The AUC is concentration integrated over time. Low values mean low exposure, high ones high exposure. By Cmax is commonly meant the highest concentration seen after dosing. Usually Vd stands for the apparent volume that relates the amount in the body to the concentration in plasma or blood. Read a low Vd as confinement near the circulation. A word on the clearance: it is the volume of plasma or blood freed of the substance per unit of time. Broadly, the half-life is the time in which the quantity being followed falls by half. Read a high half-life as slow decline. For orientation: bioavailability means the share of a dose that reaches the circulation, judged against a reference dose that is usually intravenous. What is called Tmax is the time at which the peak concentration occurs.

Chain of Human dihydroorotate dehydrogenase (DHODH) (Q02127 whole entry): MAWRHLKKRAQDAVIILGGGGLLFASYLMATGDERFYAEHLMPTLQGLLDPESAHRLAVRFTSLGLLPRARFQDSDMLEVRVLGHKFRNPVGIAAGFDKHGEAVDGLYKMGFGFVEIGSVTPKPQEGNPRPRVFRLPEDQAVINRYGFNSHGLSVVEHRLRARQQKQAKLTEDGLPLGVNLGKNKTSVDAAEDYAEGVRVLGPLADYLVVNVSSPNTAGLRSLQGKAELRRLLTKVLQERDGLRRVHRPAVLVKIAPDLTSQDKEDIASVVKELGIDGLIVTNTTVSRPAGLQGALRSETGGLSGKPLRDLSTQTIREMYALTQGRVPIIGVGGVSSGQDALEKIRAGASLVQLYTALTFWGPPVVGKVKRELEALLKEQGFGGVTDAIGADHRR

For `C/C(=C\c1ccc2ccccc2c1Cl)C(=O)Nc1ccc(F)cc1C(=O)O` [Compound 54], the inhibition at 10 µM in data set [1] was determined as 98.7%. Further, the behavior and mortality entry in the data set with ICR mice (single intragastric dose 300 and 500 mg/kg, 14 days observation, n = 3) is “No obvious abnormal in behaviors or mortality”. The “morphological examination of liver and kidney” value in the data set with ICR mice (single intragastric dose 300 and 500 mg/kg, day 14) was “did not find remarkable injury”. Moreover, in the data set on ICR mice (single intragastric dose 300 and 500 mg/kg, end of experiment (day 14)), the “body weight change compared to control group” value is on record as “no significant change in body weight”. The tolerated dose with ICR mice (single intragastric dose, mice) is given as ≥ 500 mg/kg. Moreover, the “arthritis score (stabilized, lastly)” value in data set [2] (10 mg/kg orally once a day for 28 days) is listed as “around 1”. For the same compound, in data set [2] (30 mg/kg orally once a day for 28 days), the “arthritis score (stabilized, lastly)” value is ~0.6. Moreover, the “histopathological symptoms of arthritis in ankle joints (H&E)” value in data set [2] (54 at 10 and 30 mg/kg, after four weeks of therapy, dose-dependent) is listed as “significantly alleviated”. For the same compound, the “volumes of paws in CIA rats compared to model rats” value in data set [2] (orally once a day for 28 days, methotrexate 0.3 mg/kg, 54 at 10 and 30 mg/kg) was “significantly decreased”. In data set [3] (iv, 1 mg/kg), the AUC was found to be 381 µg·h/mL, the concentration peaked (Cmax) at 31.5 µg/mL, the Vd amounted to 0.069 L/kg and the clearance was 2.6 mL/h/kg. Moreover, the half-life in data set [3] (iv, 1 mg/kg) was 18.1 h. For the same compound, the bioavailability in data set [3] (oral, 10 mg/kg) was determined as 67.1%. In data set [3] (po, 10 mg/kg), the AUC was 2560 µg·h/mL, the Cmax came to 77.8 µg/mL, the Tmax is 4.67 h and the half-life was 21.5 h.

For the origin of these results see publication PMC7558257 (Acta Pharmaceutica Sinica. B, 2020).
